# Experimental data as given in ChEMBL document CHEMBL1121938, “Hypocholesterolemic and antiaggregatory properties of 2-hydroxytetronic acid redox analogues an their relationship to clofibric acid” (1982).
# Tests used:
# [1] = tested on: Rattus norvegicus; assay: Effect of compound was measured on serum total cholesterol in male Dawley rats at the dose of 0.4 mmol/kg (day+10).; format: functional, organism-based
# In short: (§1)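 Serum total cholesterol was measured enzymatically on a bichromatic analyzer. Serum was separated after clotting on ice (2000g, 10 min), held at 4 °C and assayed within 48 h. Rats were male Sprague-Dawley on a high-cholesterol diet, n = 6, dosed orally twice daily for 14 days in 0.25% methylcellulose (1.0 mL/100 g). They were fasted 16-18 h before each bleed. Results are in mg/dL ± SD.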
# [2] = tested on: Rattus norvegicus; assay: Effect of compound was measured on serum total cholesterol in male Dawley rats at the dose of 0.4 mmol/kg (day+14).; format: functional, organism-based; in short: as §1
# [3] = tested on: Rattus norvegicus; assay: Effect of compound was measured on serum total triglycerides in male Dawley rats at the dose of 0.4 mmol/kg (day+4).; format: functional, organism-based
# In short: (§2)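 Serum triglycerides were measured with an enzymatic triglyceride reagent on a bichromatic analyzer. Rats were male Sprague-Dawley (180-210 g) fed a high-cholesterol diet, n = 6 per group, dosed orally twice daily for 14 days in 0.25% methylcellulose or vehicle. They were fasted 16-18 h before blood collection on days -1, +4, +7, +10 (orbital plexus, light ether) and +14 (aorta). Analysis was repeated-measures ANOVA with Duncan's test.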
# [4] = tested on: Rattus norvegicus; assay: Effect of compound was measured on serum total cholesterol in male Dawley rats at the dose of 0.4 mmol/kg (day+7).; format: functional, organism-based; in short: as §1
# [5] = tested on: Rattus norvegicus; assay: Effect of compound was measured on serum alpha-lipoprotein in male Dawley rats at the dose of 0.4 mmol/kg (day+10).; format: functional, organism-based
# In short: (§3)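 Male Sprague-Dawley rats (180-210 g) fed a high-cholesterol diet for 1 week before and throughout dosing. Groups of n = 6 were dosed orally twice daily for 14 days in 0.25% methylcellulose, with vehicle controls. Rats were fasted 16-18 h before orbital bleeds on days -1, +4, +7 and +10, and by aortic exsanguination on day +14. Serum α-lipoprotein cholesterol was measured by polyanionic precipitation, in mg/dL ± SD.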
# [6] = Effect of compound was measured on serum heparin-MnCl2 precipated ipoprotein Dawley rats at 0.4 mmol/kg dose(day+10).; format: functional
# In short: (§4)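 Cholesterol-fed male Sprague-Dawley rats, n = 6 per group, given compound or 0.25% methylcellulose orally twice daily for 14 days, and fasted 16-18 h before each bleed (days -1, +4, +7, +10, +14). Heparin-MnCl2 precipitable lipoprotein cholesterol was taken as serum total cholesterol minus α-lipoprotein cholesterol. It is reported as a ratio to α-LP cholesterol ± SD. Analysis was ANOVA with repeated measures and Duncan's test.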
# [7] = tested on: Rattus norvegicus; assay: Effect of compound was measured on serum total triglycerides in male Dawley rats at the dose of 0.4 mmol/kg (day+10).; format: functional, organism-based; in short: as §2
# [8] = tested on: Rattus norvegicus; assay: Effect of compound on liver TG levels in male Dawley rats at the dose of 0.4 mmol/kg; format: functional; design: unit: g/100 g wet liver
# In short: (§5)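 Male Sprague-Dawley rats (180-210 g) were kept on a high-cholesterol diet for 1 week before and throughout treatment. Groups of n = 6 received drug in 0.25% methylcellulose orally twice daily for 14 days, or vehicle. After a 16-18 h fast, livers were excised at day +14 and homogenized in 0.1 M Tris-HCl pH 7.2 with 1.15% KCl. Lipids were extracted from 25% w/v homogenate and reported as g/100 g wet liver ± SD; groups compared by ANOVA and Duncan's test.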
# [9] = Effect of compound was measured on serum heparin-MnCl2 precipated ipoprotein Dawley rats at 0.4 mmol/kg dose(day-1).; format: functional; in short: as §4
# [10] = tested on: Rattus norvegicus; assay: Effect of compound was measured on serum alpha-lipoprotein in male Dawley rats at the dose of 0.4 mmol/kg (day+4).; format: functional, organism-based; in short: as §3
# [11] = Effect of compound was measured on serum heparin-MnCl2 precipated ipoprotein Dawley rats at 0.4 mmol/kg dose(day+7).; format: functional; in short: as §4
# [12] = Effect of compound was measured on serum heparin-MnCl2 precipated ipoprotein Dawley rats at 0.4 mmol/kg dose(day+4).; format: functional; in short: as §4
# [13] = Effect of compound on liver to body weight ratio in male Dawley rats at the dose of 0.4 mmol/kg; format: functional
# In short: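 Male Sprague-Dawley rats (180-210 g) were kept on a cholesterol-rich diet and dosed orally twice daily for 14 days in 0.25% methylcellulose; vehicle controls received the same; n = 6 per group. After a 16-18 h fast, rats were exsanguinated at day +14. Livers were removed, rinsed in ice-cold buffer, blotted and weighed, and related to body weight. Data were analysed by repeated-measures ANOVA with Duncan's multiple range test.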
# [14] = tested on: Rattus norvegicus; assay: Effect of compound was measured on serum alpha-lipoprotein in male Dawley rats at the dose of 0.4 mmol/kg (day-1).; format: functional, organism-based; in short: as §3
# [15] = tested on: Rattus norvegicus; assay: Effect of compound was measured on serum total triglycerides in male Dawley rats at the dose of 0.4 mmol/kg (day-1).; format: functional, organism-based; in short: as §2
# [16] = tested on: Rattus norvegicus; assay: Effect of compound was measured on serum total triglycerides in male Dawley rats at the dose of 0.4 mmol/kg (day+7).; format: functional, organism-based; in short: as §2
# [17] = tested on: Rattus norvegicus; assay: Effect of compound was measured on serum alpha-lipoprotein in male Dawley rats at the dose of 0.4 mmol/kg (day+7).; format: functional, organism-based; in short: as §3
# [18] = tested on: Rattus norvegicus; assay: Effect of compound was measured on serum total cholesterol in male Dawley rats at the dose of 0.4 mmol/kg (day+4).; format: functional, organism-based; in short: as §1
# [19] = tested on: Rattus norvegicus; assay: Effect of compound was measured on serum total triglycerides in male Dawley rats at the dose of 0.4 mmol/kg (day+14).; format: functional, organism-based; in short: as §2
# [20] = Effect of compound was measured on serum heparin-MnCl2 precipated ipoprotein Dawley rats at 0.4 mmol/kg dose(day+14).; format: functional; in short: as §4
# [21] = tested on: Rattus norvegicus; assay: Effect of compound was measured on serum alpha-lipoprotein in male Dawley rats at the dose of 0.4 mmol/kg (day14).; format: functional, organism-based; in short: as §3
# [22] = tested on: Rattus norvegicus; assay: Effect of compound on liver CH levels in male Dawley rats at the dose of 0.4 mmol/kg; format: functional; design: unit: g/100 g wet liver; in short: as §5
# [23] = tested on: Rattus norvegicus; assay: Effect of compound was measured on serum total cholesterol in male Dawley rats at the dose of 0.4 mmol/kg (day-1).; format: functional, organism-based; in short: as §1
smiles,measurement,setting,value
NC1=C(O)C(=O)C(c2ccc(Cl)cc2)O1 (stereo not drawn),serum total cholesterol,[1],344 mg/dL
same,serum total cholesterol,[2],278 mg/dL
same,Serum total triglycerides,[3],147 mg/dL
same,serum total cholesterol,[4],252 mg/dL
same,alpha-lipoprotein cholesterol,[5],43.7 mg/dL
same,Ratio,[6],7.13
same,Serum total triglycerides,[7],158 mg/dL
same,Liver TG,[8],2.8
same,Ratio,[9],3.65
same,alpha-lipoprotein cholesterol,[10],33.2 mg/dL
same,Ratio,[11],5.59
same,Ratio,[12],3.43
same,Ratio,[13],4.1
same,alpha-lipoprotein cholesterol,[14],43.8 mg/dL
same,Serum total triglycerides,[15],179 mg/dL
same,Serum total triglycerides,[16],128 mg/dL
same,alpha-lipoprotein cholesterol,[17],43 mg/dL
same,serum total cholesterol,[18],138 mg/dL
same,Serum total triglycerides,[19],119 mg/dL
same,Ratio,[20],6.31
same,alpha-lipoprotein cholesterol,[21],38.8 mg/dL
same,Liver CH levels,[22],4.03
same,serum total cholesterol,[23],193 mg/dL
